# Measured values gathered from unrelated publications.
# Each line is one published result; the experiments were not run side by side.
# Effect on: cell growth or viability
Compound,cell line,assay,setting,endpoint,value
O=C(Nc1ccccc1)Nc1ccc(Oc2nnc(-c3ccc(Cl)cc3)c3ccccc23)cc1,MCF7,MTT,0.625 µM,cell death,95.4%
CCOC(=O)c1nn(-c2cccc(Cl)c2)/c(=N/N=C(\C)c2ccc(NC(=O)c3ccc(Cl)cc3)cc2)s1,MCF7,MTT,78 nM,viability,73.5%
COc1ccc(COC[C@@](O)(CNCc2ccccc2)[C@@H]2CC[C@@H](C)C[C@H]2OCc2ccc(OC)cc2)cc1,MCF7,MTT,"10 µM, 72 h",inhibition,96.2%
Cc1c(C(=O)O)ccc2c3n(nc12)[C@@H]1[C@H](C3)N(CC2CC2)[C@@]2(C(=O)Nc3cc(Cl)ccc32)[C@H]1c1cccc(Cl)c1F,SJSA-1,ATP luminescence,,IC50,0.012 µM
C=C(COCc1ccc(F)cc1)[C@@H]1CC[C@@H](C)C[C@H]1OCc1ccc(F)cc1,MCF7,MTT,"30 µM, 72 h",inhibition,46.2%
CC(=O)Nc1ccc(Oc2nnc(-c3ccc(Cl)cc3)c3ccccc23)cc1,MCF7,MTT,1.25 µM,cell death,93.9%
CC(=O)c1nn(-c2ccc(C)cc2)/c(=N/N=C(\C)c2ccc(NC(=O)c3ccccc3)cc2)s1,MCF7,MTT,10 µM,viability,6.47%
C[C@@H]1CC[C@@H]([C@](O)(CNCc2cccc3ccccc23)COCc2ccccc2)[C@H](OCc2ccccc2)C1,MCF7,MTT,"10 µM, 72 h",inhibition,81.1%
C=CC(=O)NC1CCN(c2ncc3ncnc(Nc4ccc(Oc5ccc6c(c5)ncn6C)c(C)c4)c3n2)CC1,SNU-398,,,EC50,0.0365 µM
